Results: ChEMBL document CHEMBL1123529, “Analogues of substance P. Peptides containing D-amino acid residues in various positions of substance P and displaying agonist or receptor selective antagonist effects” (1986)

Experiments:
[1] = molecular target: Metabotropic glutamate receptor 3 (Rattus norvegicus) (UniProt P31422); assay: Antagonistic activity against Glutamate receptor in rat spinal cord at concentration of 5 uM.; assay type: functional, tissue-based
Procedure, shortened: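 Neonatal hemisectioned spinal cord from Wistar rats (Alderley Park strain, 2-7 days old), anaesthetised with intraperitoneal urethane (25% w/v, […]) and then decapitated. Cord superfused with oxygenated medium at 1 mL/min. Agonist (SP, SP(6-11), glutamate or carbachol) applied as 2-mL doses in the superfusate. Antagonist superfused for at least 15 min before agonists were retested. Read-out: % change in ventral root–cord DC potential response amplitude.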

[2] = molecular target: Substance-P receptor (Cavia porcellus) (UniProt P30547); assay: Antagonistic activity against Substance P(6-11) receptor in guinea pig ileum at concentration of 5 uM.; assay type: functional, tissue-based
Procedure, shortened: (§1)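 Distal ileum from Dunkin-Hartley guinea pigs (300-350 g, both sexes) in a Krebs organ bath at 37 °C, gassed with 95% O2/5% CO2. Agonist (SP or SP(6-11)) dose-response curves run on a 3-min cycle with 1-min contact, with and without antagonist. Dose ratio = agonist EC50 with antagonist / EC50 alone. At least two preparations per compound; ratios below 2 taken as insignificant.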

[3] = In vitro antagonistic activity against Substance P on guinea pig ileum at concentration of 10 uM.; assay type: functional, Cavia porcellus
Procedure, shortened: (§2)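 Dose-response curves used a 3-min cycle with 1-min contact and washout, with SP or SP(6-11)-hexapeptide as agonist. Dose ratio is the agonist EC50 with antagonist divided by the EC50 alone. At least two preparations per compound; ratios under 2 were considered insignificant.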

[4] = molecular target: Substance-P receptor (Cavia porcellus) (UniProt P30547); assay: Antagonistic activity against Substance P receptor in guinea pig ileum at concentration of 5 uM.; assay type: functional, tissue-based; procedure, shortened: as §1
[5] = In vitro antagonistic activity against Substance P(6-11) in guinea pig ileum at concentration of 10 uM.; assay type: functional, Cavia porcellus; procedure, shortened: as §2
[6] = molecular target: Substance-P receptor (Rattus norvegicus) (UniProt P14600); assay: Antagonistic activity against Substance P receptor in rat spinal cord at concentration of 5 uM.
[7] = molecular target: Substance-P receptor (Rattus norvegicus) (UniProt P14600); assay: Antagonistic activity against Substance P receptor in rat spinal cord at concentration of 50 uM.
[8] = molecular target: Substance-P receptor (Rattus norvegicus) (UniProt P14600); assay: Antagonistic activity against Substance P(6-11) receptor in rat spinal cord at concentration of 5 uM.
[9] = molecular target: Substance-P receptor (Rattus norvegicus) (UniProt P14600); assay: Antagonistic activity against Substance P(6-11) receptor in rat spinal cord at concentration of 50 uM.
[10] = molecular target: Substance-P receptor (Cavia porcellus) (UniProt P30547); assay: Evaluated in vitro for percent agonist activity in guinea pig ileum (substance P receptor); assay type: functional, tissue-based
[11] = molecular target: Substance-P receptor (Cavia porcellus) (UniProt P30547); assay: Antagonistic activity against Substance P receptor in guinea pig ileum at concentration of 100 uM.; assay type: functional, tissue-based; procedure, shortened: as §1
[12] = molecular target: Substance-P receptor (Cavia porcellus) (UniProt P30547); assay: Antagonistic activity against Substance P(6-11) receptor in guinea pig ileum at concentration of 100 uM.; assay type: functional, tissue-based; procedure, shortened: as §1

Sequence of Substance-P receptor (Rattus norvegicus) (P14600 whole entry, looked up): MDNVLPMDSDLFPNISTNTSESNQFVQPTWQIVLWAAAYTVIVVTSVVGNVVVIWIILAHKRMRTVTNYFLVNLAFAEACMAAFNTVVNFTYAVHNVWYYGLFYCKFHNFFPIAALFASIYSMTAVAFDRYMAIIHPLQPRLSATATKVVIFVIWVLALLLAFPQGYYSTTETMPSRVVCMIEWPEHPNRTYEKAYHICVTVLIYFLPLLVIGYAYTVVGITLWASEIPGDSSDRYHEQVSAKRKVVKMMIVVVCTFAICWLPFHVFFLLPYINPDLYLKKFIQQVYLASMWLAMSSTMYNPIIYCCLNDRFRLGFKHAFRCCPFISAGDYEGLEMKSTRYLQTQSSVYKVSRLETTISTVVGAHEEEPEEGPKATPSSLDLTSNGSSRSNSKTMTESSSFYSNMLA
Sequence of Substance-P receptor (Cavia porcellus) (P30547 whole entry): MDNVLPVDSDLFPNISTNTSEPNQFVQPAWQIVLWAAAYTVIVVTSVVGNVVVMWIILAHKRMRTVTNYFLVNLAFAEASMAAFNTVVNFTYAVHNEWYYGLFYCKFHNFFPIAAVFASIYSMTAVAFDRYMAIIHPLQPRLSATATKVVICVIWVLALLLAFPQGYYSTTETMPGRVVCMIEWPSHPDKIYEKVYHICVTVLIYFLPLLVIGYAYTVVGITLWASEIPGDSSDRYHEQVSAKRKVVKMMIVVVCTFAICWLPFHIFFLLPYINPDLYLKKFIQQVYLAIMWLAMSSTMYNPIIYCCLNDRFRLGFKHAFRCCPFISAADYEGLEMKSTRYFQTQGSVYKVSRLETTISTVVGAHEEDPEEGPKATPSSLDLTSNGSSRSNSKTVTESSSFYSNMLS
Sequence of Metabotropic glutamate receptor 3 (Rattus norvegicus) (P31422 23-879 limits assumed): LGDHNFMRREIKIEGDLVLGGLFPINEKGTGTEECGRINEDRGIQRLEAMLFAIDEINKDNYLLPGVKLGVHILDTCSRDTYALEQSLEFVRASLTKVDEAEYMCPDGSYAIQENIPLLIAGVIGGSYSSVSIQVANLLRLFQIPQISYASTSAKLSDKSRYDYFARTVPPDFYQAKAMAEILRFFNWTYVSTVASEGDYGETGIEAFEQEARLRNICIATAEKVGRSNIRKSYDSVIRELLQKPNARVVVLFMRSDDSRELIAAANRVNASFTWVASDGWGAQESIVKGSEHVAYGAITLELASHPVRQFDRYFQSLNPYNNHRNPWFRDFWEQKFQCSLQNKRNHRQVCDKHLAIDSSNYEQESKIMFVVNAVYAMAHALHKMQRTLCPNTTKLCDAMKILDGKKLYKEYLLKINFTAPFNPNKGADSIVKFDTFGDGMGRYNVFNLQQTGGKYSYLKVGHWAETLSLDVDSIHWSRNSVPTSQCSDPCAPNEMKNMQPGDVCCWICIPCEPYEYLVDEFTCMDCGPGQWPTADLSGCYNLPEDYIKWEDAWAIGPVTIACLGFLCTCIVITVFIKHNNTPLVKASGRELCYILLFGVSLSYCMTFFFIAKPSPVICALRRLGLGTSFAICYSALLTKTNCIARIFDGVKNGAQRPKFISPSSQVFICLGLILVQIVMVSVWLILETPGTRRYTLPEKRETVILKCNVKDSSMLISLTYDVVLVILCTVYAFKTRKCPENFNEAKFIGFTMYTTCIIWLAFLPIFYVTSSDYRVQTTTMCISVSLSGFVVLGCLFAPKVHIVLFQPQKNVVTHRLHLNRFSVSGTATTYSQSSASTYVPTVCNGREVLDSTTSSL

| SMILES | Change in amplitude response [1] | Activity [2] | Activity [3] | Activity [4] | Activity [5] | Change in amplitude response [6] | Change in amplitude response [7] | Change in amplitude response [8] | Change in amplitude response [9] | SP [10] | Activity [11] | Activity [12] |
| --- | --- | --- | --- | --- | --- | --- | --- | --- | --- | --- | --- | --- |
| CSCC[C@@H](NC(=O)[C@H](CC(C)C)NC(=O)[C@@H](Cc1c[nH]c2ccccc12)NC(=O)C(Cc1ccccc1)NC(=O)[C@@H](Cc1c[nH]c2ccccc12)NC(=O)[C@H](CCC(N)=O)NC(=O)[C@H](CCC(N)=O)NC(=O)C1CCCN1C(=O)[C@H](CCCCN)NC(=O)C1CCCN1C(=O)[C@@H](N)CCCN=C(N)N)C(=O)O (stereo in doubt) | -20% | 3.4 dose ratio | 5.3 dose ratio | 6.3 dose ratio | 4.3 dose ratio | 21% | 16% | -62% | -100% | – | – | – |
| COC(=O)[C@@H](CCSC)NC(=O)[C@H](CC(C)C)NC(=O)CNC(=O)[C@H](Cc1c[nH]c2ccccc12)NC(=O)[C@@H](Cc1c[nH]c2ccccc12)NC(=O)[C@H](CCC(N)=O)NC(=O)[C@H](CCC(N)=O)NC(=O)[C@@H]1CCCN1C(=O)[C@H](CCCCN)NC(=O)[C@@H]1CCCN1C(=O)[C@@H](N)CCCN=C(N)N | – | – | – | – | – | – | – | – | – | < 0.0001% | < 2 dose ratio | < 2 dose ratio |
